Data taken from paper PMC10759213 (RSC Advances, 2024).
Where two headings read alike, the source gives them in different places.

Key:
[1] = DPPH radical scavenging antioxidant assay; settings: for Antioxidant activity % Inhibition ± SD: DPPH 300 μM, 37 °C, 30 minutes; for Antioxidant activity EC50: concentration required to scavenge 50% of DPPH; for Antioxidant activity (in words): DPPH
Outline: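 Test sample mixed with ethanolic DPPH radical solution (300 μM before mixing), incubated at 37 °C for 30 min, and absorbance read at 515 nm. Percent radical inhibition was calculated against a DMSO negative control, with ascorbic acid as the standard. EC50 is the sample concentration (μg ml−1) needed to scavenge 50% of DPPH.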

urease = urease (Canavalia ensiformis, UniProt P07374); assay: In vitro urease inhibition assay; format: biochemical
urease, sequence (P07374 whole entry, looked up): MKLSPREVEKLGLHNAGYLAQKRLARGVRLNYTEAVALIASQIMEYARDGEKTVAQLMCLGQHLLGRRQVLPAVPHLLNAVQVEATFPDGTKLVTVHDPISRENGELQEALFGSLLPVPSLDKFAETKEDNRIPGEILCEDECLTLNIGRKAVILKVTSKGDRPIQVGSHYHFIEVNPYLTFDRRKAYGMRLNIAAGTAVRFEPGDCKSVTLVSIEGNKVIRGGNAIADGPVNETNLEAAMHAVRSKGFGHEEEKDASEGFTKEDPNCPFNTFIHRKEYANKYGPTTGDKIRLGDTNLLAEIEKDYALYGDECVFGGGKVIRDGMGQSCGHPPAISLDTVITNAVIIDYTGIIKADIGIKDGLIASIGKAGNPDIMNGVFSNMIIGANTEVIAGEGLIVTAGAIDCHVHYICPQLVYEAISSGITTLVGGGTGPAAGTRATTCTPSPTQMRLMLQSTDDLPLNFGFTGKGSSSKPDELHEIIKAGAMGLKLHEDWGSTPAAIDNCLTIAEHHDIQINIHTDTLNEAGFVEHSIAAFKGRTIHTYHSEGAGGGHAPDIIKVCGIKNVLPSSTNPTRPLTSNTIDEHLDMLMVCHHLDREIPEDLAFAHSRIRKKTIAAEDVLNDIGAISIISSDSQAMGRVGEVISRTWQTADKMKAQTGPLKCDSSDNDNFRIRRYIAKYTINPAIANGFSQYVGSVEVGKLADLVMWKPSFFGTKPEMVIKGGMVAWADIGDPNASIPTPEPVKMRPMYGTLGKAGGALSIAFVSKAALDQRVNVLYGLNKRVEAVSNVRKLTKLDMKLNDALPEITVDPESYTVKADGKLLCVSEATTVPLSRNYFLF

Structure (SMILES) | Antioxidant activity % Inhibition ± SD [1] [%] | Antioxidant activity EC50 [1] [mg/L] | Antioxidant activity (in words) [1] | IC50 (urease) [µM] | IC50 (urease; read-out: Urease inhibition IC50 ± SD, indophenol method, 15 min at 30 °C, pH 8.2, triplicate) [µM]
CCOc1cc(-c2nc3cc4ccccc4cc3[nH]2)ccc1OC [Compound 7, 2-(3-Ethoxy-4-methoxyphenyl)-1H-naphtho[2,3-d]imidazole] | 57.8 ± 0.01 | 100 | – | – | –
c1ccc2cc3[nH]c(-c4c[nH]c5ccccc45)nc3cc2c1 [Compound 1, 2-(1H-Indol-3-yl)-1H-naphtho[2,3-d]imidazole] | 71.1 ± 0.01 | 37.5 | excellent antioxidant activity | 92.3 ± 0.2 | –
Oc1ccc(-c2nc3cc4ccccc4cc3[nH]2)c(O)c1O [Compound 10, 4-(1H-Naphtho[2,3-d]imidazol-2-yl)benzene-1,2,3-triol] | 57.9 ± 0.02 | 100 | – | – | –
COc1cc(-c2nc3cc4ccccc4cc3[nH]2)cc(OC)c1O [Compound 5, 2,6-Dimethoxy-4-(1H-naphtho[2,3-d]imidazol-2-yl)phenol] | 12 ± 0.01 | – | – | – | –
COc1ccc(-c2nc3cc4ccccc4cc3[nH]2)cc1O [Compound 6, 2-Methoxy-5-(1H-naphtho[2,3-d]imidazol-2-yl) phenol] | 71 ± 0.01 | 37.5 | excellent antioxidant activity | – | –
CC(=O)NO [Acetohydroxamic acid, reference compound] | – | – | – | – | 37
COc1cc(-c2nc3cc4ccccc4cc3[nH]2)c(OC)cc1Br [Compound 13, 2-(4-Bromo-2,5-dimethoxyphenyl)-1H-naphtho[2,3-d]imidazole] | 57.7 ± 0.01 | 100 | – | – | –
COc1cc(-c2nc3cc4ccccc4cc3[nH]2)ccc1OC(C)=O [Compound 3, 2-Methoxy-4-(1H-naphtho[2,3-d]imidazol-2-yl)phenyl acetate] | 67.4 ± 0.01 | 75 | excellent antioxidant activity | 56.3 ± 0.78 | –
COc1ccc(Br)c(-c2nc3cc4ccccc4cc3[nH]2)c1O [Compound 11, 3-Bromo-6-methoxy-2-(1H-naphtho[2,3-d]imidazol-2-yl)phenol] | 71.1 ± 0.01 | 37.5 | excellent antioxidant activity | 42.4 ± 0.65 | –
Brc1cccc(-c2nc3cc4ccccc4cc3[nH]2)c1 [Compound 15, 2-(3-Bromophenyl)-1H-naphtho[2,3-d]imidazole] | 69.3 ± 0.01 | 75 | excellent antioxidant activity | – | –
COc1ccc(-c2nc3cc4ccccc4cc3[nH]2)cc1OC [Compound 9, 2-(3,4-Dimethoxyphenyl)-1H-naphtho[2,3-d]imidazole] | 57.8 ± 0.02 | 100 | – | 67.14 ± 0.67 | –
c1ccc(-c2nc3cc4ccccc4cc3[nH]2)cc1 [Compound 12, 2-Phenyl-1H-naphtho[2,3-d]imidazole] | 43 ± 0.01 | – | – | – | –
CCOc1ccc(-c2nc3cc4ccccc4cc3[nH]2)cc1OC [Compound 2, 2-(4-Ethoxy-3-methoxyphenyl)-1H-naphtho[2,3-d]imidazole] | 43 ± 0.01 | – | – | 73.5 ± 0.65 | –
Fc1cc(Br)ccc1-c1nc2cc3ccccc3cc2[nH]1 [Compound 14, 2-(4-Bromo-2-fluorophenyl)-1H-naphtho[2,3-d]imidazole] | 23 ± 0.01 | – | – | – | –
O=C1O[C@H]([C@@H](O)CO)C(O)=C1O [Ascorbic acid, reference compound] | 80 | 8.3 | – | – | –
c1csc(-c2nc3cc4ccccc4cc3[nH]2)c1 [Compound 8, 2-(Thiophen-2-yl)-1H-naphtho[2,3-d]imidazole] | 32 ± 0.01 | – | – | 86.4 ± 0.78 | –
Oc1ccc(Cl)cc1-c1nc2cc3ccccc3cc2[nH]1 [Compound 4, 4-Chloro-2-(1H-naphtho[2,3-d]imidazol-2yl)phenol] | 29 ± 0.01 | – | – | 34.2 ± 0.72 | –
